Laboratory results reported in ChEMBL document CHEMBL4321823, “Benzyl Phenylsemicarbazides: A Chemistry-Driven Approach Leading to G Protein-Biased Dopamine D4 Receptor Agonists with High Subtype Selectivity” (J Med Chem, 2019).

Columns and labels:
[1] = molecular target: Kappa-type opioid receptor (Homo sapiens, UniProt P41145); test: Displacement of [3H] diprenorphine from kappa opioid receptor (unknown origin)
In short: (§1)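 Radioligand competition binding; Ki given as mean ± SD from two individual experiments, each run in triplicate.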

[2] = molecular target: Beta-1 adrenergic receptor (Homo sapiens, UniProt P08588); test: Displacement of [3H] CGP12177 from beta1 adrenergic receptor (unknown origin)
Homo sapiens [3] = species on record: Homo sapiens; test: Selectivity index, ratio of Ki for displacement of [3H] Spiperone from human D2L receptor expressed in CHO cells to Ki for displacement of [3H] Spiperone from human D4.4 receptor expressed in CHO cells; format: cell-based
In short: (§2)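 Competition binding against [3H]spiperone on membranes of CHO cells stably expressing cloned human D2L, D2S, D3 or D4.4 receptors. Ki from monophasic curve fits; mean ± SEM of three to seven experiments, each in triplicate. Selectivity calculated as Ki(D2L, D2S or D3) divided by Ki(D4.4).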

[4] = molecular target: Delta-type opioid receptor (Homo sapiens, UniProt P41143); test: Displacement of [3H] diprenorphine from delta opioid receptor (unknown origin)
D(4) dopamine receptor [5] = molecular target: T1, D(4) dopamine receptor (Homo sapiens, UniProt P21917); format: cell-based, HEK293
T1 sequence (P21917 whole entry): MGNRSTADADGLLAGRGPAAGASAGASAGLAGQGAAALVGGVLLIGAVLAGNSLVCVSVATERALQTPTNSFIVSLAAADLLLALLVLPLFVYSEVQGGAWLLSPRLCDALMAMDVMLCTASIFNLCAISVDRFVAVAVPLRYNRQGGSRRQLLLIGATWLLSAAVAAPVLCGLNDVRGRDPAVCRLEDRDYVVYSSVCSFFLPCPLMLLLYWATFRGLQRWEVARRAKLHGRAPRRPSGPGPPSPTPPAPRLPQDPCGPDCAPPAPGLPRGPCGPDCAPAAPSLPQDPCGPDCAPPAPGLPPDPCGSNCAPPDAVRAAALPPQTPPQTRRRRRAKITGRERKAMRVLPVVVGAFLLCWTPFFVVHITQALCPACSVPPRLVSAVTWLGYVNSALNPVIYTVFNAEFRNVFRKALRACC

Homo sapiens [6] = species on record: Homo sapiens; test: Selectivity index, ratio of Ki for displacement of [3H] prazosin from alpha1A adrenergic receptor to Ki for displacement of [3H] Spiperone from human D4.4 receptor expressed in CHO cells; format: cell-based
[7] = molecular target: T2, Muscarinic acetylcholine receptor M2 (Homo sapiens, UniProt P08172); test: Displacement of [3H] NMS from muscarinic M2 receptor (unknown origin); in short: as §1
T2 sequence (P08172 whole entry): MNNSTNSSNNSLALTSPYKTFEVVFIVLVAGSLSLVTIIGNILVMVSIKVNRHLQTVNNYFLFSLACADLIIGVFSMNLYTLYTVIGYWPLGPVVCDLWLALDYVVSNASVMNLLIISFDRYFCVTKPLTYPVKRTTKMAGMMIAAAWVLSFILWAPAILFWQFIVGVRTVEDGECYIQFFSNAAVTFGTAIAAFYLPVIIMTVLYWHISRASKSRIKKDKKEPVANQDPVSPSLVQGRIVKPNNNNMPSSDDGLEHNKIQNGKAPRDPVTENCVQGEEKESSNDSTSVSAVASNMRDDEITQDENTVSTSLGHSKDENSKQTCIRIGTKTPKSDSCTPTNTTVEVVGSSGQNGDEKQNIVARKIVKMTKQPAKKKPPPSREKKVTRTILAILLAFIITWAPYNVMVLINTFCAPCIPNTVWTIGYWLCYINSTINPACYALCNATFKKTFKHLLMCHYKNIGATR

D(4) dopamine receptor [8] = molecular target: T1, D(4) dopamine receptor; test: Antagonist activity at […] D4 receptor (unknown origin) expressed in HEK293 cells co-expressing beta-arrestin2 assessed as inhibition of quinpirole-induced beta-arrestin2 recruitment preincubated for 30 mins followed by quinpirole addition and further incubated for 6 hrs by Path-Hunter assay; format: cell-based
D(2) dopamine receptor [9] = molecular target: T3, D(2) dopamine receptor (Homo sapiens, UniProt P14416); test: Displacement of [3H] Spiperone from human D2L receptor expressed in CHO cells by competitive radioligand binding assay; format: cell-based
D(3) dopamine receptor = D(3) dopamine receptor (Homo sapiens, UniProt P35462); test: Displacement of [3H] Spiperone from human D3 receptor expressed in CHO cells by competitive radioligand binding assay; format: cell-based
[10] = molecular target: T4, Muscarinic acetylcholine receptor M1 (Homo sapiens, UniProt P11229); test: Displacement of [3H] NMS from muscarinic M1 receptor (unknown origin); in short: as §1
T4 sequence (P11229 whole entry): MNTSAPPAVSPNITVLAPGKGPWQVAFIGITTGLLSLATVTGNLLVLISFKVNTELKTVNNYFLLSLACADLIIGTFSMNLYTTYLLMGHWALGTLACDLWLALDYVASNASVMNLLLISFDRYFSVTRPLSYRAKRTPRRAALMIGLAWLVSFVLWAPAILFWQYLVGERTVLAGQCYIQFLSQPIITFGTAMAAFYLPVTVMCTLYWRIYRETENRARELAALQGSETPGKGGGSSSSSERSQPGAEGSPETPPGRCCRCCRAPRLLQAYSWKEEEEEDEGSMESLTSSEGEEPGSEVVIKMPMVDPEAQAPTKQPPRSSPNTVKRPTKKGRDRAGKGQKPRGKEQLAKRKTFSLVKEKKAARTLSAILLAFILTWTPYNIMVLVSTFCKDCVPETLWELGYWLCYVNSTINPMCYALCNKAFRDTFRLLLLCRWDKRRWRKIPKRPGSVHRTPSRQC

[11] = molecular target: T5, 5-hydroxytryptamine receptor 1A (Homo sapiens, UniProt P08908); test: Displacement of [3H] WAY100635 from 5HT1A receptor (unknown origin); in short: as §1
T5 sequence (P08908 whole entry): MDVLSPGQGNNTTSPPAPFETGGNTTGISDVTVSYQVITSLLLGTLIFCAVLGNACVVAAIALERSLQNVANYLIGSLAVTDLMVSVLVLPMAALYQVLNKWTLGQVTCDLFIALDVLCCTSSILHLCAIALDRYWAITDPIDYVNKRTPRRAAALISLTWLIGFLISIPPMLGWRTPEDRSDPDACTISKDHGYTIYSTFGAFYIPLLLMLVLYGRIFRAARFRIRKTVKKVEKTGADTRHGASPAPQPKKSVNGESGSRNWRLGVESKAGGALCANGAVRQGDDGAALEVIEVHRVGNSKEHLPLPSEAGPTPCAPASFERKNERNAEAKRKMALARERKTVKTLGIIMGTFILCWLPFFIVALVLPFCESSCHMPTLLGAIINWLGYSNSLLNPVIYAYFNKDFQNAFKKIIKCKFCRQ

D(2) dopamine receptor [12] = molecular target: T3, D(2) dopamine receptor; test: Displacement of [3H] Spiperone from human D2S receptor expressed in CHO cells by competitive radioligand binding assay; format: cell-based
D(4) dopamine receptor [13] = molecular target: T1, D(4) dopamine receptor; test: Agonist activity at human D4 receptor expressed in HEK293T cells co-expressing G-alphaqi assessed as accumulation of inositol monophosphate using d2-labelled IP1 conjugate incubated for 90 mins by HTRF assay; format: functional, cell-based
D(4) dopamine receptor [14] = molecular target: T1, D(4) dopamine receptor; test: Displacement of [3H] Spiperone from human D4.4 receptor expressed in CHO cells by competitive radioligand binding assay; format: cell-based
Homo sapiens [15] = species on record: Homo sapiens; test: Selectivity index, ratio of Ki for displacement of [3H] Spiperone from human D3 receptor expressed in CHO cells to Ki for displacement of [3H] Spiperone from human D4.4 receptor expressed in CHO cells; format: cell-based; in short: as §2

T3 sequence (P14416 whole entry): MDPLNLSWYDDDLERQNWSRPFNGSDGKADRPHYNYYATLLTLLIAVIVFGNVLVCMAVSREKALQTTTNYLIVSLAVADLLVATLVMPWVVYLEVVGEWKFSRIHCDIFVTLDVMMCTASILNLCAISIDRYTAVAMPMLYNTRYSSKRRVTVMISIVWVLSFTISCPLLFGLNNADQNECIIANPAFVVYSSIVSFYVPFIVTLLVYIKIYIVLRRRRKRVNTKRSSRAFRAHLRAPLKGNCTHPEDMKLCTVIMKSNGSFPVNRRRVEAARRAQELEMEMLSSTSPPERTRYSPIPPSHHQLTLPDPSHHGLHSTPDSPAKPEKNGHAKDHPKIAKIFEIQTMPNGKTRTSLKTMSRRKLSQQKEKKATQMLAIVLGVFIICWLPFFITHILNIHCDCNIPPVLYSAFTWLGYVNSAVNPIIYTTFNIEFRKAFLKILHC
D(3) dopamine receptor, sequence (P35462 whole entry): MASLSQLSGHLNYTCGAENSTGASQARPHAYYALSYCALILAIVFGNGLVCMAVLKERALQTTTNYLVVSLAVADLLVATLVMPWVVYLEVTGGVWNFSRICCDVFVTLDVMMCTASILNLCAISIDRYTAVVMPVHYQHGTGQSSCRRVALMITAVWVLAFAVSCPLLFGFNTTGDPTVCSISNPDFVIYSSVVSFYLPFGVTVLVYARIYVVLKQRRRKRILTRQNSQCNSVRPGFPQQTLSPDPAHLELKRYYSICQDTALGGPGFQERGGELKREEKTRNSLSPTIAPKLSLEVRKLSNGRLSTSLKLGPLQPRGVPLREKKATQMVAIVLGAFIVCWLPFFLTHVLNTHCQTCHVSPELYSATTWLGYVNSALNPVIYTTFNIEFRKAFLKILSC
Kappa-type opioid receptor, sequence (P41145 whole entry): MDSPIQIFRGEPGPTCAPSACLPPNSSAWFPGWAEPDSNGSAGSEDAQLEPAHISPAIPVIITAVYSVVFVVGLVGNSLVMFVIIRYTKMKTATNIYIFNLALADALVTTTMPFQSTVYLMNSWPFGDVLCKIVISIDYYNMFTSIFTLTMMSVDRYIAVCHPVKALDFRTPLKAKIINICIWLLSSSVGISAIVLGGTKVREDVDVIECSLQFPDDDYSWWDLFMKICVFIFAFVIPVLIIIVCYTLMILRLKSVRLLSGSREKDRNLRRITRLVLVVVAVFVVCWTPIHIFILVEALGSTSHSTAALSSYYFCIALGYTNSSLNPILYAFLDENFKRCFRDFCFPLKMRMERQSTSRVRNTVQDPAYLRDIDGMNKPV
Beta-1 adrenergic receptor, sequence (P08588 whole entry): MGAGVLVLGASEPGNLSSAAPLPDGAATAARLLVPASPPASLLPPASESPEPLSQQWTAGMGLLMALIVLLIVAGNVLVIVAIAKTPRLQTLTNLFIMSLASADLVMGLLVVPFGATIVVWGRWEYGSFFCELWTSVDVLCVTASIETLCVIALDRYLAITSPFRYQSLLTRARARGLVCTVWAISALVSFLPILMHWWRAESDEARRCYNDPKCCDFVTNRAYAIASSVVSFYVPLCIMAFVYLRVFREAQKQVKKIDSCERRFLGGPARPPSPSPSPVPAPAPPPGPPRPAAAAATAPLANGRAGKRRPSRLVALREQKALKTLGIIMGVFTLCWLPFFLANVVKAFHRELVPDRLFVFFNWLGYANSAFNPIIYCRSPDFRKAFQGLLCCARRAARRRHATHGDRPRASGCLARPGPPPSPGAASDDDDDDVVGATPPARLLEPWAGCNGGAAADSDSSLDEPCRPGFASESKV
Delta-type opioid receptor, sequence (P41143 whole entry): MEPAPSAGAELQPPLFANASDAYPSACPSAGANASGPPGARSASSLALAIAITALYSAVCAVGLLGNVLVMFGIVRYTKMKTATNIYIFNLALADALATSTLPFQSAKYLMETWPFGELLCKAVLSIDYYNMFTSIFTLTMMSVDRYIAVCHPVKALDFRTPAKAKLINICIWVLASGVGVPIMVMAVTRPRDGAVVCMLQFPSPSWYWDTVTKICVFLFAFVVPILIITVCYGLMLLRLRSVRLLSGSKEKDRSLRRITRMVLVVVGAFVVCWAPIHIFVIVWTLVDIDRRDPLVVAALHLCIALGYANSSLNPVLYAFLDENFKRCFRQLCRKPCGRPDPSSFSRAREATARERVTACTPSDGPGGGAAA

Ki [1]: 4300 nM
Ki [2]: > 50000 nM
Ki [4]: 19000 nM
EC50 (D(4) dopamine receptor [5]): 500 nM
Ki [7]: 17000 nM
IC50 (D(4) dopamine receptor [8]): 620 nM
Ki (D(2) dopamine receptor [9]): 140 nM
Ki (D(3) dopamine receptor): 310 nM
Ki [10]: 15000 nM
Ki [11]: 34 nM
Ki (D(2) dopamine receptor [12]): 110 nM
EC50 (D(4) dopamine receptor [13]): 41 nM
Ki (D(4) dopamine receptor [14]): 0.55 nM
Compound: COc1ccccc1N1CCN(CCCNC(=O)NN(Cc2ccc(F)cc2)c2ccccc2)CC1
Ratio Ki (Homo sapiens [3]): 250
Ratio Ki (Homo sapiens [6]): 2.9
Ratio Ki (Homo sapiens [15]): 560
